Results gathered from unrelated publications.
Target: 5-hydroxytryptamine receptor 2B (HTR2B, Homo sapiens, UniProt P41595)

CCN(CC)CCCC[C@H](NC(=O)[C@H](CC(C)C)NC(=O)[C@H](C)NC(=O)[C@H](Cc1ccccc1)NC(=O)c1ccc(C(C)(C)C)cc1)C(=O)N[C@@H](CO)C(=O)OC — inhibition (ligand displacement; radioligand; 10 µM): 7%
N#CC1(c2ccccn2)CCN(Cc2cc(C(=O)O)c(=O)n3ccccc23)CC1 — inhibition (ligand displacement; 10 µM): 3.23%
C[C@H](C(=O)N[C@H]1COc2ccccc2[C@@H]1S(C)(=O)=O)c1ccc(F)cc1 — inhibition (ligand displacement; 10 µM): -9%
CCOc1ccccc1NC(=O)c1ccccc1NS(=O)(=O)C1CC1 — inhibition (ligand displacement; radioligand; 10 µM): 63%
COCCN(CCOC)C(=O)[C@@]12C[C@@H]1[C@@H](n1cnc3c(N)nc(Cl)nc31)[C@H](O)[C@@H]2O — inhibition (ligand displacement; radioligand; 10 µM): 36%
COCc1c(-c2cc3cc(C)cc(OC)c3s2)c2c(N)ncnn2c1CN1CCNC(=O)C1 — inhibition (ligand displacement; radioligand; 10 µM): 84%
CC(C)N1CCC[C@H]1CNC(=O)c1cn(C2CCCC2)c(=O)c2c1c1ccccc1n2C — inhibition (ligand displacement; radioligand; 10 µM): 41%
Clc1ccc2c(C3CCN(CCc4c[nH]c5ccccc45)CC3)c[nH]c2c1 — inhibition (ligand displacement; radioligand; 10 µM): 100%
Nc1ncc(-c2nc(N3CCOCC3)nc(N3CCOCC3)n2)c(C(F)F)n1 — remaining signal (cell-free assay; radioligand; 10 µM): 94.1%
c1ccc(C(NCCNC(c2ccccc2)c2ccccc2)c2ccccc2)cc1 — inhibition (ligand displacement; 10 µM): 79%
CCC(N)Cc1cc(OC)c(COC)cc1OC (centres unmarked) — Emax (G protein activation; agonist; BRET): 43%
Cn1cncc1[C@@](O)(COc1ccc(C#N)cc1-c1ccc(OC(F)(F)F)cc1)c1ccc(C#N)cc1 — inhibition (ligand displacement; 10 µM): 18.6%
COc1cc2c3c(c1OC)-c1cc4c(cc1CC3N(C)CC2)OCO4 (racemic) — inhibition (ligand displacement; radioligand; 10 µM): 92.8%
CC(Cc1ccccc1)NCCn1cnc2c1c(=O)n(C)c(=O)n2C (centres unmarked) — inhibition (ligand displacement; radioligand; 10 µM): 23%
